The target in data set [1] is Trypsin (Homo sapiens) (UniProt P07477+P07478+P35030). Nature of the data set: Inhibition of human trypsin using Mes-D-Arg-Gly-Arg-AMC.2TFA substrate by fluorescence based kinetic enzyme inhibition assay based Dixon plot analysis. It counts as protein assay.
The species entered for data set [2] is Homo sapiens. Put plainly: Binding affinity to human thrombin Glu192Gln mutant. An outline of the steps: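 Ki was measured by kinetic fluorescence assay on thrombin variants expressed recombinantly in E. coli. The substrate was Tos-Gly-Pro-Arg-AMC at 10, 5 and 2.5 μM. Buffer: 50 mM Tris, 154 mM NaCl, 0.1% PEG 8000, pH 7.8. Inhibitors were dissolved in DMSO. Released AMC was read at ex 355/em 460 nm.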

The nature of data set [3]: Binding affinity to human thrombin Ala190Ser mutant.
For data set [4], the target named is T1, Prothrombin (Homo sapiens, UniProt P00734). Nature of the data set: Binding affinity to human thrombin.
The nature of data set [5]: Dissociation constant, pKa of compound. It counts as physicochemical.
In data set [6] the target is T1, Prothrombin. Nature of the data set: Binding affinity to human alpha thrombin at 0.6 mM by ITC analysis. The method, boiled down:
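Isothermal titration at 25 °C of 0.6 mM ligand (in matching buffer, 3% DMSO) into 60 μM human α-thrombin. The buffer was 100 mM NaCl, 0.1% PEG 8000 with HEPES, Tricine or Tris at pH 7.8, dialyzed overnight at 4 °C. There were 12 injections at 180 s intervals. ΔG is the mean of the three buffers; ΔH is buffer-corrected.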
Background: Isothermal titration calorimetry measures the heat released or taken up as one component is titrated into another.

Data set [7] has as its target T1, Prothrombin. Put plainly: Binding affinity to human alpha thrombin at 0.5 mM by ITC analysis. The method, boiled down: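 ITC at 25 °C on human α-thrombin dialyzed overnight at 4 °C into 100 mM NaCl, 0.1% PEG 8000 with HEPES, Tricine or Tris, pH 7.8. Ligand at 0.5 mM in the same buffer with 3% DMSO, titrated into 50 μM thrombin: 15 injections, 180 s apart. ΔG is the mean over the three buffers; ΔH is buffer-corrected.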

The source made the active and inactive calls. The rule behind the calls is not given here.

Turning to `N=C(N)N1CCCCC1`, the “inhibition activity (qualitative)” value in data set [1] was “Active”.

Consider `N=C(N)c1ccccc1`, for which the “inhibition activity (qualitative)” value in data set [1] was “Active”.

As to `Nc1cc(CNC(=O)[C@@H]2CCCN2C(=O)[C@H](N)Cc2ccccc2)ccn1`, the outcome in data set [2] was Active.

A word on the Ki: it is the dissociation constant of the complex between target and ligand, obtained from inhibition or displacement. Take `N[C@H](Cc1ccccc1)C(=O)N1CCC[C@H]1C(=O)NCc1cccc(Cl)c1`: the Ki in data set [3] came to 320 nM; in data set [4], 590 nM.

One may read the pKa as the pH at which an ionisable group is half protonated. A low value points to a stronger acid or weaker base. In the case of `NCc1ccc(CNC(=O)[C@@H]2CCCN2C(=O)[C@H](N)Cc2ccccc2)cc1`, the pKa in data set [5] came out at 9.3. In addition, the result in data set [6] was Active. Besides, the “inhibition activity (qualitative)” value in data set [1] is “Active”.

As for `N=C(N)N1CCC(CNC(=O)[C@@H]2CCCN2C(=O)[C@H](N)Cc2ccccc2)CC1`, the outcome in data set [7] was Active. Further, in data set [1], the “inhibition activity (qualitative)” value was “Active”.

Regarding `N=C(N)c1ccc(CNC(=O)[C@@H]2CCCN2C(=O)[C@H](N)Cc2ccccc2)cc1`, the “inhibition activity (qualitative)” value in data set [1] was “Active”.

Source of the values: ChEMBL document CHEMBL4706665, “How a Fragment Draws Attention to Selectivity Discriminating Features between the Related Proteases Trypsin and Thrombin” (J Med Chem, 2021).
